Sampled rows, rich in hits. Any-hit rate of the full collection: about 1.9%.
FAS-TE inh = FAS thioesterase (human) inhibition; P49327; recombinant FAS-TE, OMFH fluorogenic substrate, fluorescence endpoint; inhibition, % at 15 µM; 0.67% of 360,000 active;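 active = compounds whose normalised, plate-corrected inhibition of enzyme fluorescence in the single-dose primary screen is 50% or more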
SUMO1-SIM PPI = alters human SUMO1 binding to SIM partners; inhibition, % at 20 µM; AID 602429; 0.33% of 360,000 active; P63165; SUMO1 binding to a labelled peptide, TR-FRET, 1 h; in the data active = inhibition above about 37%
Target sequence (P63165 whole entry, looked up): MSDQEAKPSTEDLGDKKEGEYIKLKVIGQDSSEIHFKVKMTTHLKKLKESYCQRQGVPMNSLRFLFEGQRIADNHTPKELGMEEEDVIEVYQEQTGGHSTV
LMPTP inh = blocks human LMPTP phosphatase | P24666 | recombinant LMPTP-A, OMFP fluorogenic substrate, fluorescence intensity | inhibition, % at 20 µM | 0.22% of 360,000 active;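 active = compounds that cut the enzyme signal by at least half of the control window in the single-dose screen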
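Assay system: LMPTP-A enzyme. Input: 0.625 nM LMPTP-A final. Probe or stimulus: 400 µM OMFP. Compound dosing: single 20 µM dose. Schedule: 50 min dark incubation at room temperature. Detection: fluorescence intensity of OMFP turnover product. Read-out: percent inhibition versus substrate-only and uninhibited controls. Benchmarks: no-enzyme low control, uninhibited high control.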
STEP block = blocks human striatal-enriched tyrosine phosphatase | inhibition, % at 20 µM | 0.25% of 360,000 active | recombinant STEP, OMFP fluorogenic substrate, fluorescence | P54829 | AID 588621;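 active = inhibition at 20 µM, scaled per plate between control wells, above about 37%, limit read from the data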
Target sequence (P54829 whole entry, looked up): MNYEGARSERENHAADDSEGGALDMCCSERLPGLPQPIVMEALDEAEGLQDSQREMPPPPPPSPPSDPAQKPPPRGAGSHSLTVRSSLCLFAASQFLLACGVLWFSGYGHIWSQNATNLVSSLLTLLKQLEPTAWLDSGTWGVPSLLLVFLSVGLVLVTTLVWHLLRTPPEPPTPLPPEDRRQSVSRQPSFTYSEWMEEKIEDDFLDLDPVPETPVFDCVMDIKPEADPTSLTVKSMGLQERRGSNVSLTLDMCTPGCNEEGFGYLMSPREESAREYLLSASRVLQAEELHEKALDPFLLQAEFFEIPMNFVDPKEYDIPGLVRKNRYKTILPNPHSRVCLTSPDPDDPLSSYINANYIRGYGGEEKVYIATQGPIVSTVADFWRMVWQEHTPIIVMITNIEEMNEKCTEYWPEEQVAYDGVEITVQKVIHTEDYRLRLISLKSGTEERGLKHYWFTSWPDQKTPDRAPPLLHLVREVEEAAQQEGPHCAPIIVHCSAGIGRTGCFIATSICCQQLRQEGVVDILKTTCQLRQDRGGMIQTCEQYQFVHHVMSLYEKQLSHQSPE
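Material: STEP (striatal-enriched tyrosine phosphatase) enzyme, cell-free | Medium: 50 mM Bis-Tris pH 6.0 with 2.5 mM DTT and 0.005% Tween 20 | Read-out: Percent inhibition scaled to no-enzyme and uninhibited-enzyme controls, plate-pattern corrected | Signal: Fluorescence read at 480 nm ex / 540 nm em | Times: 20 min reaction, room temperature, in the dark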
Scp-1 inhibitor = Scp-1 (human) phosphatase inhibition; Q9GZU7; Recombinant Scp1, phosphopeptide, malachite green phosphate absorbance; inhibition, % at 20 µM; 0.88% of 340,000 active;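 active = inhibition above about 50% at 20 µM, limit read from the data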
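Material – SCP-1 phosphatase catalytic domain, residues 76-261 · Buffer or medium – Acidic Tris acetate buffer with magnesium and detergent · Also added – Phospho 17-mer peptide substrate · Compound – single 20 µM dose, 1% DMSO · Times – 45 min room-temperature reaction, 5 min colour, 30 min stabiliser · Technique – Phosphate-binding colour reagent, absorbance read at 630 nm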
Scp-1 conf = Scp-1 (human) inhibition, single-dose confirmed; shares compounds with Scp-1 inhibitor; recombinant SCP-1 catalytic domain, phosphate release, malachite green absorbance; inhibition, % at 20 µM; 61% of 2,500 active; AID 540281
Scp-1 MG ctr = colorimetric interference in Scp-1 counter-screen; 2,500 tested, under 10 active; shares compounds with Scp-1 inhibitor; Colorimetric interference counterscreen, malachite green absorbance 630 nm; apparent inhibition (interference), % at 20 µM; AID 540313;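 note: compounds added after enzyme reaction finished so only phosphate colour detection is probed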
Scp-1 Tm shift = binds human Scp-1, shifting its melting temperature; 25% of 1,500 active; thermal shift relative to vanadate control, % at 40 µM; shares compounds with Scp-1 inhibitor; Recombinant SCP1, Sypro Orange thermal shift Tm; AID 540329;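 active = substances whose mean melting-temperature shift, as a percentage of the reference inhibitor's shift, reaches about 5.3%, limit read from the data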
Numbers stand for hits; . = inactive; / = no result given.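 Rule for the calls, unless noted: active = inhibition of at least 30% at 20 µM; inactive = the rest.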

SMILES	FAS-TE inh	SUMO1-SIM PPI	LMPTP inh	STEP block	Scp-1 inhibitor	Scp-1 conf	Scp-1 MG ctr	Scp-1 Tm shift
COc1ccc(NC(=O)c2ccc3c(c2)CCN3S(=O)(=O)c2ccccc2)c(OC)c1	.	.	.	.	61	.	.	/
COC(=O)[C@H]1C[C@H](O)CN1S(=O)(=O)c1ccc(Br)cc1F	.	.	.	.	53	.	.	/
O=C(Nc1ccc2oc(-c3ccncc3)nc2c1)c1ccc2c(c1)OCCO2	.	.	.	.	100	.	.	/
C[C@H](CO)N1C[C@H](C)[C@@H](CN(C)Cc2ccc(C(=O)O)cc2)Oc2c(NS(=O)(=O)c3cn(C)cn3)cccc2C1=O	.	.	.	.	62	.	.	/
Cc1ccc(-c2cc(C(=O)NCc3ccco3)c3ccccc3n2)o1	.	.	.	.	77	71	.	.
O=C(CCS(=O)(=O)c1ccc(Br)cc1)Nc1ccc(Br)cc1F	.	.	.	.	56	54	.	.
COc1cc2c(cc1NC(=O)CSc1nc3ccccc3[nH]1)oc1ccccc12	.	.	.	.	72	42	.	.
Cn1c(=O)c(=O)n(C)c2cc(S(=O)(=O)N3CCCC3C(=O)NCc3cccnc3)ccc21 (configuration not stated)	.	.	.	.	.	.	.	/
CCC(=O)N1CCC(C)(C(=O)NCc2ccc(F)cc2)C1 (configuration not stated)	.	.	.	.	/	/	/	/
COc1ccccc1NC(=O)c1coc(=O)c(Br)c1	.	.	.	.	66	.	.	/
O=C(COc1ccc([N+](=O)[O-])cc1)Nc1ccc(NC(=O)c2ccccc2)cc1	.	.	.	.	.	/	/	/
CCC(C)C1Nc2ccc(C(=O)NCCc3ccc(OC)c(OC)c3)cc2NC1=O (configuration not stated)	.	.	.	.	.	.	.	/
CC1=C(C(=O)Nc2ccccc2)C(c2ccncc2)C(C#N)=C(SCC(=O)NC2CC2)N1 (configuration not stated)	.	.	.	.	.	/	/	/
CN(C)CCCNC(=O)OC1CC2CC1[C@H]1CCCCN1C2=O (some centres not stated)	.	.	.	/	/	/	/	/
COc1cccc(C(=O)Nc2ccc3c(c2)C(=O)c2ccccc2C3=O)c1	.	.	.	60	75	64	.	5.4
O=S(=O)(NC1CCN(S(=O)(=O)c2c(F)cccc2F)CC1)c1ccc2c(c1)OCCO2	.	.	.	.	.	/	/	/
O=S1(=O)N[C@@H](CC2=CCCCC2)C2CCCCC2O1 (some centres not stated)	.	.	.	.	.	/	/	/
Nc1nc2cc3c(cc2cc1C(=O)NCc1ccc(F)cc1)OCO3	.	.	.	/	/	/	/	/
CCN(CC)c1ccc(NC(=O)COc2ccc(C#N)cc2)cc1S(=O)(=O)Nc1ccc(OC)cc1	.	.	.	.	.	/	/	/
CC(=NNC(=S)N1CCN(c2ccccn2)CC1)c1nccs1	.	.	.	.	.	/	/	/
COc1cc(S(=O)(=O)Nc2ccc(C)cc2)ccc1NC(=O)c1ccncc1	.	.	.	.	54	.	.	/
Cc1sc2nc(COC(=O)c3ccc(O)cc3)[nH]c(=O)c2c1C	.	.	.	.	.	/	/	/
O=C(Nc1ccc2oc(-c3cccnc3)nc2c1)c1ccc2c(c1)OCCO2	.	.	54	.	52	45	.	.
CCOC(=O)C1=C(C)NC(=O)NC1c1ccc(Br)o1 (configuration not stated)	.	.	.	.	52	.	.	/
COc1ccccc1C(=O)NC(=O)CSc1nnc2ccccn12	.	.	.	.	.	/	/	/
SMILES	FAS-TE inh	SUMO1-SIM PPI	LMPTP inh	STEP block	Scp-1 inhibitor	Scp-1 conf	Scp-1 MG ctr	Scp-1 Tm shift
O=[N+]([O-])c1ccc(/C=N/Nc2nc(N3CCCCCC3)nc(N3CCCCCC3)n2)o1	.	.	.	.	.	/	/	/
O=C1NCCN1CCNS(=O)(=O)c1ccc(F)cc1	.	.	.	.	.	.	.	/
CC(Oc1ccccc1)C(=O)N1CCC2(CC1)Oc1ccc(F)cc1C(=O)C21CC(c2ccc(Cl)cc2)=NO1 (configuration not stated)	.	.	.	.	.	/	/	/
COCCN1C(=O)C(=O)/C(=C(/O)c2cccc(OC)c2)C1c1ccco1 (configuration not stated)	.	.	.	.	57	56	.	.
O=C(CN1C(=O)NC2(CCCCC2)C1=O)NCC(=O)Nc1ccc(F)c(F)c1	.	.	.	.	.	.	.	/
CCCn1c(=O)n(C)c(=O)c2c(SCC(=O)Nc3cc(C)on3)nc(C(C)(C)C)nc21	.	.	.	.	.	/	/	/
CCN1C(=NCCc2ccccn2)N[C@@H](c2cccc(F)c2)C(C(=O)OC)=C1C	.	.	.	.	.	/	/	/
CCOc1cccc(C(=O)NNC(=O)C2C3C=CC(C3)C2C(=O)O)c1 (configuration not stated)	.	.	.	.	.	/	/	/
Cc1ccc(NC2Sc3ccccc3NC2=O)cc1Cl (configuration not stated)	.	.	.	.	.	/	/	/
COc1ccc(OC)c(/C=N/NC(=O)CC2C(=O)NN=C2C)c1 (configuration not stated)	.	.	.	.	.	.	.	/
Cc1csc(NC(=O)c2cc(C)nc3ccccc23)n1	.	.	.	.	.	/	/	/
O=C(CSc1nc(O)cc(=O)[nH]1)C1CC1	.	.	.	.	53	.	.	/
CC(C)(C)c1ccc(C2(C)NC(=O)NC2=O)cc1 (configuration not stated)	.	.	.	.	.	/	/	/
Cc1nnc(SCC(=O)Nc2nsc(-c3ccc(Cl)cc3)n2)s1	.	.	.	.	70	43	.	.
Cc1cccc(N2CCN(C(=O)c3ccc(-n4cncn4)c([N+](=O)[O-])c3)CC2)c1C	.	.	.	.	.	/	/	/
CC(CC(=O)N1CCN(c2ccc(C(F)(F)F)cn2)CC1)n1ccnc1 (configuration not stated)	.	.	.	.	.	/	/	/
CC(=O)OCC1=C(C(=O)OC(C)(C)C)N2C(=O)[C@@H](NC(=O)Cc3ccccc3)[C@H]2SC1	.	.	.	.	91	70	.	8.8
O=C(Nc1ccc2c(c1)C(=O)NC2=O)c1ccc(Cl)s1	.	.	.	.	85	.	.	/
COc1ccccc1OCCOc1ccc(/C=C2/C(=N)N3OC(C)=CC3=NC2=O)cc1OC	.	.	.	.	97	68	.	.
Cc1cc(N2CCN(c3ccccc3)CC2)n2ncnc2n1	.	.	.	.	.	/	/	/
Cc1c(O)cc2c(c1O)C(=O)CC(c1ccc(O)cc1)O2 (configuration not stated)	.	.	.	.	58	45	.	6.2

Screens: PubChem BioAssay, Sanford-Burnham Center for Chemical Genomics
